In the library only some 3% were active in any assay of this set; here they are far more common.
NSD2 inh: blocks human histone methyltransferase NSD2 | O96028 | NSD2 peptide methylation, AlphaScreen, 120 min | inhibition, % at 12.5 µM | 310,000 compounds, 0.54% hits | AID 743445; in the data active = inhibition above about 50%
Wnt act: activates Wnt/beta-catenin signaling in a reporter cell assay; AID 743398; activator, plate reader; activation, % at 9.35 µM; 300,000 compounds, 1.2% hits; in the data active = activation above about 30%, passing the limit was not always enough; inconclusive = no clear call, values can overlap the other calls
XiGFP reactiv: X-chromosome reactivation activator | XiGFP mouse fibroblasts, % GFP-positive cells imaging, 3 d; cells co-treated with 5-aza-dC sensitizer; scaled so ellipticine positive control = 100% | 360,000 compounds, 0.055% hits | AID 743238 | activation, % at 7.58 µM;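 active = mean normalized replicate activation at least 10% and every replicate at or above 10%; inconclusive = only one of the two criteria met; inactive = mean below 10% and not all replicates reach 10%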
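material = 68-5-11 XiGFP fibroblast line | medium = DMEM plus 5-aza-dC sensitizer | schedule = 3 days compound exposure | benchmarks = positive control ellipticine, 6 µM final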
Casp6 inh: caspase-6 (human) enzyme inhibition | 350,000 compounds, 0.53% hits | P55212 | purified caspase-6, Z-VEID-R110 cleavage fluorescence | AID 686996 | inhibition, % at 12.5 µM;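 active = mean inhibition across replicates at least about 35%, with every replicate also reaching that limit, limit read from the data; inconclusive = only one of the two criteria met; inactive = neither criterion met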
esBAF inh: SWI/SNF esBAF complex inhibition; reporter increase, % at 12.5 µM; 350,000 compounds, 2% hits; AID 602393; mouse ES cells, Bmi1-luciferase knock-in reporter, 24 h; 100% = twice the neutral-well signal; in the data active = activation above about 40%; inconclusive = no clear call, values can overlap the other calls;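 note: a rise in the Bmi1 reporter signal indicates esBAF inhibition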
MITF TRPM1 HTS: increases MITF-driven TRPM1 promoter luciferase signal | SK-MEL-5 TRPM1-promoter luciferase, 24 h; % of positive control, neutral wells = 0 | activation, % at 12.5 µM | 300,000 compounds, 0.75% hits | AID 588334;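 active = mean activation of at least 80% with every replicate also reaching 80%; inconclusive = mean reaches 80% but some replicate falls short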
A number is an active result.

For COCCN(C(=O)c1ccco1)c1nc(-c2ccccc2)cs1 the results were NSD2 inh inactive, Wnt act inactive, XiGFP reactiv inactive, Casp6 inh inactive, esBAF inh inactive and MITF TRPM1 HTS inactive.
Cc1noc(/C=C/Nc2ccc(F)cc2F)c1[N+](=O)[O-] was read as NSD2 inh inactive, Wnt act 40.1, XiGFP reactiv inactive, Casp6 inh inactive and MITF TRPM1 HTS inactive.
For C[C@H](CO)N1C[C@H](C)[C@H](CN(C)CC2CC2)Oc2cc(-c3cccc(F)c3)ccc2S1(=O)=O the results were XiGFP reactiv inactive, Casp6 inh inactive and esBAF inh inactive.
O=C(/C=C\Nc1ccc2c(c1)OCO2)c1ccc2c(c1)OCO2 was read as NSD2 inh inactive, Wnt act 34, XiGFP reactiv inactive, Casp6 inh inactive and MITF TRPM1 HTS inactive.
For COc1ccc(CCNC(=O)c2cc(-c3cccs3)on2)cc1OC the results were NSD2 inh inactive, Wnt act inactive, Casp6 inh inactive, esBAF inh inactive and MITF TRPM1 HTS inactive.
Screening COc1cc(CNc2ccc3[nH]c(=O)[nH]c3c2)ccc1OCc1ccc(Cl)cc1 returned NSD2 inh inactive, Wnt act inactive, XiGFP reactiv inactive, Casp6 inh inactive and esBAF inh 55.
For COc1ccc(C(=O)c2c[nH]c3ccccc23)cc1 the results were NSD2 inh inactive, Wnt act inactive, esBAF inh 60.9 and MITF TRPM1 HTS 86.2.
`O=C(C[C@H]1CC[C@@H]2[C@H](COC[C@@H](O)CN2S(=O)(=O)c2ccccc2Cl)O1)NCc1ccccc1Cl` gave XiGFP reactiv inactive, Casp6 inh inactive and esBAF inh inactive.
`Cc1cc(C(=O)COC(=O)Cc2c(F)cccc2Cl)c(C)n1C` gave NSD2 inh inactive, Wnt act inactive, XiGFP reactiv inactive, Casp6 inh inactive and esBAF inh 78.
O=S(=O)(Nc1ccc(O)c2ccccc12)c1cccs1 was read as Wnt act inactive, XiGFP reactiv inactive, Casp6 inh 53.1, esBAF inh inactive and MITF TRPM1 HTS inactive.
Screening Brc1cccc(-c2nc3ccc(Br)cn3c2Cc2ccsc2)c1 returned Wnt act inactive, XiGFP reactiv inactive, Casp6 inh inactive and esBAF inh 62.7.
For CO[C@@H]1CN(C)C(=O)c2ccc(NC(=O)CC(F)(F)F)cc2OC[C@H](C)N(C(=O)C2CCCCC2)C[C@H]1C the results were XiGFP reactiv inactive.
For CCOC(=O)Nc1ccc2c(c1)C(=NO)c1ccccc1-2 the results were NSD2 inh inactive, Wnt act 54.7, XiGFP reactiv inactive, Casp6 inh inactive and MITF TRPM1 HTS inactive.
Screening COc1cccc(CN2C[C@@H]3N[C@H](C2)C3c2ccc(-c3ccccc3OC)cc2)c1 (some centres undefined) returned XiGFP reactiv inactive and Casp6 inh inactive.
CCNc1nc(NCC)nc(N/N=C/c2ccc(OC)cc2)n1 was read as NSD2 inh inactive, Wnt act inactive, XiGFP reactiv inactive and Casp6 inh inactive.
For C[C@H]1CCCCO[C@@H](CN(C)Cc2ccc3c(c2)OCO3)[C@@H](C)CN([C@@H](C)CO)C(=O)c2cc(NC(=O)CCC(F)(F)F)ccc2O1 the results were XiGFP reactiv inactive, Casp6 inh inactive and esBAF inh inactive.
Screening CC(=O)N(C)C[C@H]1Oc2ncc(-c3ccccc3F)cc2C(=O)N([C@@H](C)CO)C[C@H]1C returned XiGFP reactiv inactive, Casp6 inh inactive and esBAF inh inactive.
Screening CCOc1ccc2nc(SCC(=O)NC(=O)NCc3ccco3)sc2c1 returned NSD2 inh inactive, Wnt act inactive and esBAF inh inactive.
For O=C(O)C1C2C=CC(C2)C1C(=O)NCc1cccs1 (centres undefined) the results were NSD2 inh inactive, Wnt act inactive, XiGFP reactiv inactive, Casp6 inh 45, esBAF inh inactive and MITF TRPM1 HTS inactive.
Screening O=S(=O)(Cc1ccccc1)N1[C@@H]2CNC[C@H]1C2c1ccc(/C=C/c2ccccc2)cc1 (some centres undefined) returned XiGFP reactiv inactive.
CCC(=O)N[C@@H]1C=C[C@@H](CC(=O)NCC2CC2)O[C@H]1CO was read as XiGFP reactiv inactive.
`CC(=O)c1cccc(-c2ccc3c(=O)[nH]c(Nc4ccccc4)cc3c2)c1` gave Wnt act inactive, XiGFP reactiv inactive, Casp6 inh 95, esBAF inh inactive and MITF TRPM1 HTS inactive.
`COC(=O)C(C)N1C(=O)S/C(=C/c2cc(C)n(C(C)C)c2C)C1=O` (centres undefined) gave NSD2 inh inactive, Wnt act 38 and MITF TRPM1 HTS 86.
Screening O=C(CSc1nnnn1C1CCCCC1)Nc1cccc(NC(=O)c2ccco2)c1 returned NSD2 inh inactive, Wnt act 59.8, esBAF inh inactive and MITF TRPM1 HTS inactive.
CCCNC(=O)C[C@H]1CC[C@H]2[C@@H](COC[C@H](O)CN2C(=O)Nc2cccc(Cl)c2)O1 was read as XiGFP reactiv inactive, Casp6 inh inactive and esBAF inh inactive.
Cc1noc(C)c1S(=O)(=O)N(C)C[C@H]1Oc2ccc(NS(C)(=O)=O)cc2C(=O)N([C@H](C)CO)C[C@@H]1C was read as XiGFP reactiv inactive.
Screening CCOC(=O)c1cc2nc(-c3ccccc3)cc(C)n2n1 returned NSD2 inh inactive, Wnt act inactive, XiGFP reactiv inactive, Casp6 inh inactive and esBAF inh inactive.
Screening O=C(OCC(=O)c1c[nH]c2ccccc12)c1cccc([N+](=O)[O-])c1 returned NSD2 inh inactive, Wnt act inactive, XiGFP reactiv inactive, Casp6 inh inactive, esBAF inh inactive and MITF TRPM1 HTS inactive.
COc1ccc2c3c(n(C)c2c1)[C@@H](CO)N(C(=O)NC(C)C)CC31CCN(CC2CC2)CC1 was read as XiGFP reactiv inactive and Casp6 inh inactive.
CCCc1cc(C(=O)NC2CCCC2)no1 was read as Wnt act inactive, XiGFP reactiv inactive, Casp6 inh inactive, esBAF inh inactive and MITF TRPM1 HTS inactive.
Cc1cccc(-n2c(C)nc3cc(C(=O)NCCN4CCOCC4)ccc32)c1 was read as NSD2 inh inactive, Wnt act inactive, XiGFP reactiv inactive, Casp6 inh 89 and esBAF inh inactive.
`COc1cccc(C(=O)Nc2ccc3c(c2)C(=O)N(C)C[C@H](OC)[C@@H](C)CN[C@H](C)CO3)c1` gave XiGFP reactiv inactive, Casp6 inh inactive and esBAF inh inactive.
`Cc1cc(OCc2cc(C(=O)N3CCCCCC3)no2)cc(C)c1Cl` gave NSD2 inh inactive, Wnt act 34.7, XiGFP reactiv inactive, Casp6 inh inactive, esBAF inh 48.0 and MITF TRPM1 HTS inconclusive.
`Cc1ccccc1-c1nnc(-c2cccs2)o1` gave NSD2 inh inactive, Wnt act inactive, XiGFP reactiv inactive, Casp6 inh inactive, esBAF inh 42 and MITF TRPM1 HTS inactive.

Assay outcomes deposited in PubChem by Broad Institute.
